Assay [1] addresses T1, Neuronal acetylcholine receptor; alpha3/beta4 (Homo sapiens, UniProt P30926+P32297). As to the kind of experiment: Agonist activity at human alpha3beta4 nAChR expressed in rat GH4C1 cells assessed as induction of peak current amplitude at holding potential of -70 mV by whole-cell patch clamp assay relative to acetylcholine. The conditions noted are these: GH4-C1. The assay is classed as cell-based. Put shortly:
(§1)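 Human α3β4 or α4β2 nAChR transiently transfected into rat anterior pituitary GH4C1 cells (0.5 μg each subunit cDNA, magnetofection). Whole-cell patch clamp at −70 mV holding potential, with gravity-driven fast perfusion. Agonist concentrations applied sequentially. Peak currents normalized to 1 mM ACh on the same cell. EC50, Imax and nH from Hill equation fit.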
A general note: The patch-clamp technique gives a direct electrical read-out from membranes.

Assay [2] has as its target T2, Neuronal acetylcholine receptor; alpha4/beta2 (Homo sapiens, UniProt P17787+P43681). As to the kind of experiment: Agonist activity at human alpha4beta2 nAChR expressed in rat GH4C1 cells assessed as induction of peak current amplitude at holding potential of -70 mV by whole-cell patch clamp assay. It counts as cell-based, GH4-C1. Put shortly:
as §1

Assay [3] deals with Neuronal acetylcholine receptor; alpha4/beta2 (Rattus norvegicus, UniProt P09483+P12390). As to the kind of experiment: Displacement of [3H]epibatidine from alpha4beta2 nAChR in rat cortex membranes by liquid scintillation counting method. The assay is classed as cell membranes. Put shortly: (§2)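 Rat hippocampus (α7) or cortex (α4β2) membranes. Ki obtained by simultaneous nonlinear least-squares fitting of three saturation plus three competition binding experiments per compound per subtype.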
Sequence of Neuronal acetylcholine receptor; alpha4/beta2 (Rattus norvegicus, UniProt P09483+P12390) (P09483 whole entry): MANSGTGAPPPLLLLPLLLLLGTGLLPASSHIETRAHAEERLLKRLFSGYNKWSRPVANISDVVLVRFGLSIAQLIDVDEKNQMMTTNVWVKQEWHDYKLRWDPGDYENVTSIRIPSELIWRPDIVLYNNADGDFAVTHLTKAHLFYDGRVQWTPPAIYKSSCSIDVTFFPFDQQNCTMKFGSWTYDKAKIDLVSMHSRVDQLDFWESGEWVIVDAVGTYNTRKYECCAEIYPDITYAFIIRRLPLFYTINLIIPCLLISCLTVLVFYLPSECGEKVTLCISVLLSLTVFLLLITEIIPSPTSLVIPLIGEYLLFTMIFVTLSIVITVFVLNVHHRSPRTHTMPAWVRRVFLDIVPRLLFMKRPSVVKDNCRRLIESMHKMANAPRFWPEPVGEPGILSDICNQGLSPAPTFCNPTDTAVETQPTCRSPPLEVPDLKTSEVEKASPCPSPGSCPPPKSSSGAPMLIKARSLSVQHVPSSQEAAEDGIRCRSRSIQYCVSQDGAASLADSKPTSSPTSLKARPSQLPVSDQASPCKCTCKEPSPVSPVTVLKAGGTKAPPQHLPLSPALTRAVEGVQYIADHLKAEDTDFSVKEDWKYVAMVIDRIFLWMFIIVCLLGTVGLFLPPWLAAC
Sequence of Neuronal acetylcholine receptor; alpha4/beta2 (Rattus norvegicus, UniProt P09483+P12390) (P12390 whole entry): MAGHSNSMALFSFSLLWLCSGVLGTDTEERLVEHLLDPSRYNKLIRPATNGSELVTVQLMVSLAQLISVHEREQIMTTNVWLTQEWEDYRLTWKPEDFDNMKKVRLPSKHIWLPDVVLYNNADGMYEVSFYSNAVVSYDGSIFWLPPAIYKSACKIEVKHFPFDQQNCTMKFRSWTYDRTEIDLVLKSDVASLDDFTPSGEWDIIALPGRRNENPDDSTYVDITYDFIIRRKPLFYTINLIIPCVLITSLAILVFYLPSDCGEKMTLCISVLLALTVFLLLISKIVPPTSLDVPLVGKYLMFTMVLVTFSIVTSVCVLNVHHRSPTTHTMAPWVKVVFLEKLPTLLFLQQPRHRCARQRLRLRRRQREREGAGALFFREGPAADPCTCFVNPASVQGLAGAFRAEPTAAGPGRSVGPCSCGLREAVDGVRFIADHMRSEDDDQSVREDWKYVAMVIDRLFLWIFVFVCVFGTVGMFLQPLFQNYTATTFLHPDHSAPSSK
For orientation: Displacement assays read how much labelled ligand stays bound in the presence of the test substance.

Assay [4] has as its target Neuronal acetylcholine receptor subunit alpha-7 (Rattus norvegicus, UniProt Q05941). The experiment in a line: Displacement of [125I]]-alpha-bungarotoxin from alpha7 nAChR in rat hippocampus membranes by liquid scintillation counting method. It counts as cell membranes, Membrane. Put shortly: as §2
The target in assay [5] is T2, Neuronal acetylcholine receptor; alpha4/beta2. The experiment in a line: Agonist activity at human alpha4beta2 nAChR expressed in rat GH4C1 cells assessed as induction of peak current amplitude at holding potential of -70 mV by whole-cell patch clamp assay relative to acetylcholine. It counts as cell-based. The conditions noted are these: GH4-C1. Put shortly: as §1

Assay [6] concerns the target T1, Neuronal acetylcholine receptor; alpha3/beta4. As to the kind of experiment: Displacement of [3H]epibatidine from human alpha3beta4 nAChR expressed in HEK293 cell membranes by liquid scintillation counting method. Put shortly:
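Competition against [3H]epibatidine on membranes of human α3β4-transfected cells. Ki obtained by simultaneously fitting three independent saturation and three competition experiments per compound with nonlinear least squares.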

Assay [7] has as its target T2, Neuronal acetylcholine receptor; alpha4/beta2. The experiment in a line: Agonist activity at human alpha4beta2 nAChR in (alpha4)3(beta2)2 stoichiometry form relative to control. It counts as protein-complex assay.
Assay [8] deals with T1, Neuronal acetylcholine receptor; alpha3/beta4. As to the kind of experiment: Agonist activity at human alpha3beta4 nAChR expressed in rat GH4C1 cells assessed as induction of peak current amplitude at holding potential of -70 mV by whole-cell patch clamp assay. It counts as cell-based, GH4-C1. Put shortly:
(§3)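 Human α3β4 or α4β2 subunit cDNAs (0.5 μg each) transiently transfected into rat GH4C1 cells by magnetofection. Whole-cell voltage clamp at −70 mV, 85−90% series-resistance compensation, fast gravity-perfusion exchanger. Agonist concentrations applied sequentially; peak currents normalized to 1 mM ACh on the same cell. EC50 and nH from Hill-equation fit where possible.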

For assay [9], the target named is T2, Neuronal acetylcholine receptor; alpha4/beta2. As to the kind of experiment: Selectivity index, ratio of EC50 for human alpha3beta4 nAChR expressed in rat GH4C1 cells to EC50 for human alpha4beta2 nAChR expressed in rat GH4C1 cells. It counts as cell-based. To be noted: GH4-C1. Put shortly: as §3

Each structure is given as a SMILES string.

T1 sequence (P30926 whole entry, the tested form may be a part): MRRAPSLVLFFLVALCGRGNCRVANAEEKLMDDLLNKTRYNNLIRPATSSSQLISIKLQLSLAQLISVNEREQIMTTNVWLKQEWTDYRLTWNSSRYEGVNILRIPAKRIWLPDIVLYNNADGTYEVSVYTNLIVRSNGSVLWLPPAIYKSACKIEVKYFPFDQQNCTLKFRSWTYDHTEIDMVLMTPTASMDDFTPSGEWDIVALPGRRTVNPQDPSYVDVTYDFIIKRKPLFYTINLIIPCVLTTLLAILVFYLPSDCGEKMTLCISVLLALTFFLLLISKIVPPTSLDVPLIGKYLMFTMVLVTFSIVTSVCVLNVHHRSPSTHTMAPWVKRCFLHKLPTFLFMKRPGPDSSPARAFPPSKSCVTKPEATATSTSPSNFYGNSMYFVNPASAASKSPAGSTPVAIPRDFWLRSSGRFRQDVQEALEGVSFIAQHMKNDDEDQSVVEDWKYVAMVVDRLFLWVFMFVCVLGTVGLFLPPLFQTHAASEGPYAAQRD
T1 sequence (P32297 whole entry, the tested form may be a part): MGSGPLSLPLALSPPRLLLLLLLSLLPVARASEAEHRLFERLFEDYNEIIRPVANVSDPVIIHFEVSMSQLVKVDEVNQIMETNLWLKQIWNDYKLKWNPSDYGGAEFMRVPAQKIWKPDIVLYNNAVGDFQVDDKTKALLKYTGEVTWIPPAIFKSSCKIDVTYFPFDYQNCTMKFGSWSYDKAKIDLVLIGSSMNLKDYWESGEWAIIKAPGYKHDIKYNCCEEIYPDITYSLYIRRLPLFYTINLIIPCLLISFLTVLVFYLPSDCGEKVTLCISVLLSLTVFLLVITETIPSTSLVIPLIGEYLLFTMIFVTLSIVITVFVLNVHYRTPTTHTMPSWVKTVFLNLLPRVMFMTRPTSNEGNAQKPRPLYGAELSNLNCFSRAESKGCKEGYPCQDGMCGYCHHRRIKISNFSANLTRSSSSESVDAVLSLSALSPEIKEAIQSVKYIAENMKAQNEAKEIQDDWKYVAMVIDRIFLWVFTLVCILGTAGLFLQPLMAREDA
Sequence of Neuronal acetylcholine receptor subunit alpha-7 (Q05941 whole entry): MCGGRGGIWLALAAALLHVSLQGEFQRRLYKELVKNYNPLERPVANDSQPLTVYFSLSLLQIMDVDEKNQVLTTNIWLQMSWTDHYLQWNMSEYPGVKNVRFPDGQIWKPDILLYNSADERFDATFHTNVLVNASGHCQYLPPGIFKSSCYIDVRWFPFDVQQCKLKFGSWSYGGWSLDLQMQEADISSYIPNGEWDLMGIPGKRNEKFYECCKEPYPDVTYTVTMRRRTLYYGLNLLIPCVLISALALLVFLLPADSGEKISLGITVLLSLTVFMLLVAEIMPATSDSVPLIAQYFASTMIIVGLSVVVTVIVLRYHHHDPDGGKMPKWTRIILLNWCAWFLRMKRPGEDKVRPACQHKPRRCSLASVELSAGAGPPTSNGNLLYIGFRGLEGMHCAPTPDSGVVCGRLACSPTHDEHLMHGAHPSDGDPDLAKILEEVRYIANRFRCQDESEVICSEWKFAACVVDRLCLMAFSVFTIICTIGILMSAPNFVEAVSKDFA
T2 sequence (P17787 whole entry): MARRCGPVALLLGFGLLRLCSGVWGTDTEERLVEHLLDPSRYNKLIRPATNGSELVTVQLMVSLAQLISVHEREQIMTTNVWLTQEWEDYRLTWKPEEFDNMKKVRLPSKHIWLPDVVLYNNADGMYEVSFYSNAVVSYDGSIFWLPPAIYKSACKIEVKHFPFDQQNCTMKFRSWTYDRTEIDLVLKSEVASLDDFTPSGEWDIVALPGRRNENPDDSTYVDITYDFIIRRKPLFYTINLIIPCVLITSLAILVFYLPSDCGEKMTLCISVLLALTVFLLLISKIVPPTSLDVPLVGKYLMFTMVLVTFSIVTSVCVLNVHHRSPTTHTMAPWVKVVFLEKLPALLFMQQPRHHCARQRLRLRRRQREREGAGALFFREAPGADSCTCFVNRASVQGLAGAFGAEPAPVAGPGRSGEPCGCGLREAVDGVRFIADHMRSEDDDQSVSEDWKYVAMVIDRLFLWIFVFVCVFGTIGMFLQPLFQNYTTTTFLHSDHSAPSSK
T2 sequence (P43681 whole entry): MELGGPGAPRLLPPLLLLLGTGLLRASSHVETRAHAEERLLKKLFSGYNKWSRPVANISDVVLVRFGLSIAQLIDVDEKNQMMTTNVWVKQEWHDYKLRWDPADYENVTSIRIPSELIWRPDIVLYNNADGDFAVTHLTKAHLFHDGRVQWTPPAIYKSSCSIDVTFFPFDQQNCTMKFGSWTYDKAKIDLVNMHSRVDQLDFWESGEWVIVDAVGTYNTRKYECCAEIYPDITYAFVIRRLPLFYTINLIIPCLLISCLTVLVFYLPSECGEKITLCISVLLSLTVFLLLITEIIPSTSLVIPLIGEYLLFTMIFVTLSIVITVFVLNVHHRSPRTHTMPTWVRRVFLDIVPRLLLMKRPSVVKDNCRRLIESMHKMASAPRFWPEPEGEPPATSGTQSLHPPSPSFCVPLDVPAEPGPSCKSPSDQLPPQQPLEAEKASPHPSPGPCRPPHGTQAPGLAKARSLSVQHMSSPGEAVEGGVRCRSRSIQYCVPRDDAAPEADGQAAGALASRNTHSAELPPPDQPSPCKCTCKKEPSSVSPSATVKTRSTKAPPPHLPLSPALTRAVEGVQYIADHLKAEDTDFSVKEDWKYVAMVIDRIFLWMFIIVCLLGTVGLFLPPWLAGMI

As for `CN1CCC[C@H]1COc1cncc(O)c1`, the Imax in assay [1] is 15%; in assay [5] it was 661%. For the same compound, the EC50 (commonly the concentration giving half of the maximal effect) in assay [2] was found to be 73000 nM. Also, the Ki (as a rule, the equilibrium dissociation constant of an inhibitor or competing ligand from its target) in [3] was found to be 3.7 nM; in [4], 321 nM; in assay [6], 235 nM.

In the case of `Oc1cccc(OC[C@@H]2CCN2)c1`, the Ki in assay [3] was determined as 7.1 nM; in assay [4] it was 1200 nM; in assay [6], 40 nM.

For the compound `COc1ccc(O)cc1OC[C@@H]1CCCN1C`, the results for the Imax in [1] and in assay [5] were 7% and 17%, respectively. The Ki is 18.9 nM in assay [3], 1150 nM in assay [4] and 271 nM in assay [6].

Consider `OCCCCC#Cc1cncc(OC[C@@H]2CCN2)c1`, for which the Imax in [1] was 24%; in [5], 39%. In addition, in [2], the EC50 came to 0.27 nM. Further, in assay [7], the Efficacy worked out at 6%.

As for `COc1ccccc1OC[C@@H]1CCCN1`, the Ki was determined as 53500 nM in assay [3] and 3600 nM in [6].

Take `CC(Oc1ccccc1)C1CCCN1C` (mixture of isomers): the figures for the Ki in assay [3], in assay [4] and in [6] were 4590 nM, 8900 nM and 1400 nM, respectively.

For the compound `COc1ncccc1OC[C@@H]1CCCN1C`, the Ki was found to be 7280 nM in [3] and 793 nM in [6].

In the case of `CN1CC[C@H]1COc1ccccc1`, in assay [3], the Ki stood at 101 nM.

In turn, `c1ccc(OC[C@@H]2CCN2)cc1` yielded a Ki in assay [3] of 52 nM. This Ki is about 1.9-fold lower than that of the compound before.

In the case of `Oc1cncc(OC[C@@H]2CCCN2)c1`, the Ki was 2.5 nM in assay [3], 3500 nM in [4] and 100 nM in [6].

Take `C[C@@H](Oc1cccc(O)c1)[C@@H]1CCCN1C` (racemic): the Ki was found to be 11.1 nM in assay [3], 57 nM in assay [4] and 257 nM in assay [6].

For `COc1ccncc1OC[C@@H]1CCCN1`, the Ki in assay [3] is 613 nM; in [4] it was 21500 nM; in assay [6] it was 2900 nM.

As to `CN1CC[C@H]1COc1cccc(O)c1`, the EC50 in assay [8] was determined as 9200 nM. Also, the Imax amounted to 57% in assay [1] and 131% in assay [5]. Besides, the Ki in assay [3] was 8.5 nM; in [4], 29 nM; in assay [6] it was 102 nM.

For `C[C@H](Oc1cccnc1)[C@@H]1CCCN1C`, the Ki in assay [3] turned out to be 877 nM; in [4] it was 6100 nM; in assay [6] it was 5600 nM.

`CN1CCC[C@H]1COc1cccc(O)c1`: the EC50 came out at 9000 nM in assay [8] and 4400 nM in assay [2]. Moreover, the Imax was 85% in assay [1] and 162% in assay [5]. The Ki was found to be 1.1 nM in assay [3], 119 nM in [4] and 74 nM in assay [6].

Consider `COc1ccccc1OC[C@@H]1CCCN1C`, for which the Ki in [3] came out at 9400 nM; in [6], 749 nM.

`C[C@@H](Oc1cccnc1)[C@@H]1CCCN1C` (racemic): the Imax in assay [1] came out at 7%; in [5] it was 39%. The EC50 in assay [2] was 13 nM. Besides, the Ki in assay [3] stood at 27 nM; in assay [4], 388 nM; in assay [6] it was 5000 nM.

Regarding `COc1ccc(O)cc1OC[C@@H]1CCCN1`, the Ki in assay [3] is 1080 nM; in assay [6] it was 7700 nM.

As for `C[C@H](Oc1cccc(O)c1)[C@@H]1CCCN1C`, the Ki is 192 nM in assay [3], 743 nM in assay [4] and 752 nM in [6].

On to `COc1ccncc1OC[C@@H]1CCCN1C`, for which the Ki in assay [3] is 255 nM; in [4], 9400 nM; in assay [6], 2100 nM.

As to `Oc1cccc(OC[C@@H]2CCCN2)c1`, the values for the Ki in assay [3], in [4] and in assay [6] were 407 nM, 212 nM and 3800 nM, respectively.

For the compound `CN1CCC[C@H]1[C@@H]1COc2ccc(O)cc2O1`, in [9], the Ratio EC50 amounted to 57. In addition, the figures for the EC50 in assay [8] and in assay [2] were 17000 nM and 300 nM, respectively. The Imax in [1] is 28%; in assay [5], 29%.

Consider `COc1ncccc1OC[C@@H]1CCCN1`, for which the Ki in assay [3] worked out at 8960 nM; in [6] it was 5300 nM.

For `C[C@@H](Oc1ccccc1)[C@@H]1CCCN1C` (racemic), the Ki was found to be 1550 nM in [3], 15200 nM in [4] and 1300 nM in assay [6].
